MBD2 inh: inhibitors of MBD2 binding to methylated DNA, primary screen, biochemical, TR-FRET, DNA-binding domain, human | Methyl-CpG-binding domain protein 2 (Homo sapiens), Q9UBB5 | inhibition, % at 4.4 µM | MBD2 binding to methylated oligonucleotide | 370,000 tested, 0.31% active; in the data active means inhibition above about 13%
Target sequence (Q9UBB5 whole entry, looked up, the tested form may be a part): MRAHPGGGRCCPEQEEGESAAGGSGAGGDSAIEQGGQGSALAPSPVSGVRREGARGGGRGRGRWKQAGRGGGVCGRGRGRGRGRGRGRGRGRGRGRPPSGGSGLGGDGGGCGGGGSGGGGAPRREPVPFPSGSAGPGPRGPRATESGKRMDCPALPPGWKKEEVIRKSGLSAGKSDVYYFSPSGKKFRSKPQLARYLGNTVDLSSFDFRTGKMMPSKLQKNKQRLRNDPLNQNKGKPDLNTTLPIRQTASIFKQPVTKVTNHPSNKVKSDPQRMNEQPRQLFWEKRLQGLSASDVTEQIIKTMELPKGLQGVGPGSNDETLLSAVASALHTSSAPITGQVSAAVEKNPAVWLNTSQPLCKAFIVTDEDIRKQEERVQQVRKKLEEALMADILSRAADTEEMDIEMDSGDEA
LEDGF integ inh: blockers of LEDGF/p75-dependent integrase strand transfer – biochemical, TR-FRET, high throughput, primary screen | HIV-1 integrase (with human LEDGF/p75) | TR-FRET IN-LEDGF/p75 DNA integration, Eu/Cy5 | inhibition, % at 3.7 µM | 370,000 tested, 0.64% active;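 active means inhibition above the screen-wide mean plus 3 SD, cut at about 13% in these data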;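 further: signal is the Cy5 over europium emission ratio at 671 and 618 nm; 0% = plate median of compound wells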
UHRF1 MBD2 ctr: UHRF1 methylated DNA binding inhibitors, primary screen, counter-screen for MBD2 inhibitor project, biochemical, TR-FRET, human UHRF1, single concentration; UHRF1 binding to methylated oligo; inhibition, % at 4.4 µM; 370,000 tested, 0.75% active; AID 687016, 2013; in the data active means inhibition above about 21%;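 further: UHRF1 SRA domain binding a hemimethylated CpG hairpin DNA probe; 0% = median of test compound wells and 100% = reference inhibitor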
TDP2 absorb: human TDP2 enzyme inhibitors, primary screen, biochemical, epi absorbance, recombinant enzyme. inhibition, % at 12.8 µM. 370,000 tested, 0.34% active. T5PNP hydrolysis, p-nitrophenol absorbance 415 nm. Tyrosyl-DNA phosphodiesterase 2 (Homo sapiens), O95551. AID 720702, 2013;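 active means inhibition above the mean of all tested compounds plus 3 SD, set per campaign, cut at about 25% in these data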;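 further: 0% = DMSO with enzyme and 100% = buffer with substrate but no TDP2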
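System – recombinant human TDP2 · Quantity – TDP2 enzyme at 120 nM final · Doses – single concentration, 12.8 µM nominal, with 1% DMSO · Incubation – 2 h at 37 °C · Measured by – epi absorbance of p-nitrophenol freed from T5PNP by hydrolysis · Read-out – % inhibition relative to enzyme-containing and enzyme-free wells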
HCV core dimer: inhibitors of HCV core protein dimerization, primary screen, biochemical, TR-FRET, high-throughput | TR-FRET GST/Flag-core106 dimerization, 1536-well | 300,000 tested, 0.33% active | inhibition, % at 5 µM;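 active means inhibition above the mean of all tested compounds plus 3 SD, set per screening campaign, cut at about 45% in these data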
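Material: GST/Flag-tagged HCV core106 proteins. Incubation: 4 h, 22.5 °C incubation. Read-out basis: inhibition (%) from 671 over 617 nm ratio. Measured by: TR-FRET, excitation 340 nm, emission 617 and 671 nm.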
IN multimer act: HIV-1 IN multimer formation enhancers, counter-screen for LEDGF/p75 integration inhibitor project, biochemical, TR-FRET | shares compounds with LEDGF integ inh | 2,000 tested, 17% active | activation, % at 7.7 µM | TR-FRET HIV-1 integrase multimerization | AID 1053131, 2014; in the data active means activation above about 8.9%
TRFRET interf: TR-FRET optical interference artefacts, confirmation, artefact control for LEDGF/p75-dependent integration inhibitor project, biochemical, HIV-1 IN multimerization | shares compounds with LEDGF integ inh | TR-FRET optical interference counterscreen | inhibition, % at 7.7 µM | 2,000 tested, under 10 active | AID 1053135, 2014;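 active means inhibition above the mean over all tested compounds plus 3 SD, which no compound reached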;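 further: 0% = integrase with antibodies and DMSO and 100% = antibodies without integrase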
LEDGF integ conf: inhibitors of HIV-1 IN-LEDGF/p75 DNA integration, confirmation, biochemical, TR-FRET. shares compounds with LEDGF integ inh. TR-FRET LEDGF/p75-dependent HIV-1 integration. inhibition, % at 3.7 µM. 2,000 tested, 36% active. AID 1053136, 2014; in the data active means inhibition above about 14%
An asterisk follows results filed as active; nt = no result given. In the library only some 1.8% were active in any assay of this set; here they are far more common.

SMILES	MBD2 inh	LEDGF integ inh	UHRF1 MBD2 ctr	TDP2 absorb	HCV core dimer	IN multimer act	TRFRET interf	LEDGF integ conf
COC(=O)[C@]1(CNC(=O)C(C)(C)C)CC(=O)N(C)[C@@H]1c1ccccc1	7	1	0	1	nt	nt	nt	nt
CN(C)c1ccc(N/C=C/C(=O)c2ccccc2)cc1	-3	15*	3	12	-14	5	-24	5
N#CC1=C(N)Oc2cc(N)ccc2C1c1ccc(F)cc1 (configuration not stated)	-7	23*	-4	-10	0	1	-6	1
O=C1CCC2(CCC(c3ccccc3)CC2)N1CC[C@@H](O)c1ccccc1 (some centres not stated)	-6	0	-2	7	nt	nt	nt	nt
COc1ccc(/C=C2/CN(Cc3ccc(OC)cc3OC)C3=NC(c4ccc5ccccc5c4)CC(=O)N32)cc1 (configuration not stated)	3	2	1	2	nt	nt	nt	nt
COC(=O)C1=C(C)N(Cc2ccc(C(F)(F)F)cc2)C(=NCc2ccccc2)NC1c1ccc(C(F)(F)F)cc1 (configuration not stated)	0	-4	2	5	nt	nt	nt	nt
N#Cc1cccc(OC[C@@H](O)CN2CCC(C(O)(c3ccccc3)c3ccccc3)CC2)c1	-2	5	-2	-10	nt	nt	nt	nt
COc1ccccc1/C=C\C(=O)NCC(=O)N/N=C/c1ccc(O)cc1O	-1	16*	-2	-5	-6	5	-24	-4
CC(=O)N1CCN(c2ccc(NCc3ccc(C)s3)cc2)CC1	1	15*	0	19	-6	6	-22	1
CCCCN1C(=O)/C(=C2\SC(N3CCCCC3)=NC2=O)c2ccccc21	1	2	0	-5	5	nt	nt	nt
O=C(NCc1cccc(Cl)c1)O[C@H]1CC[C@@]23CCCN2C(=O)CCC[C@H]3C1	-6	0	0	-4	nt	nt	nt	nt
COc1ccc(CN2C(=O)[C@]3(NCCc4c3[nH]c3ccc(OC)cc43)c3cc(F)ccc32)cc1	6	5	1	1	nt	nt	nt	nt
O=c1[nH]c(-c2ccccc2)nn1-c1ccc(Br)cc1Br	2	26*	-3	13	-7	1	-4	5
O=C(Nc1ccc(Cl)c(Cl)c1)C1CCCN(c2nnc(-n3cccc3)s2)C1 (configuration not stated)	-6	5	1	-4	nt	nt	nt	nt
CCOC(=O)c1ccc(NC2OC(=O)c3ccccc32)cc1 (configuration not stated)	0	20*	-1	6	-6	-1	2	-6
COc1cc(C2C(C#N)=C(N)Oc3cc(C)oc(=O)c32)cc2c1OCO2 (configuration not stated)	9	20*	42*	9	65*	3	-14	14*
CC1=NN(c2ccccc2)C(=O)C1C(=S)SC1CC(=O)NC1=O (configuration not stated)	-10	2	-7	10	nt	nt	nt	nt
NC(=O)CC1Nc2cccc3cccc(c23)NC1=O (configuration not stated)	-2	19*	-2	10	-24	35*	-126	32*
CCCCOc1ccc(C(=O)NC2CCCCN(Cc3cccc(C(F)(F)F)c3)C2=O)cc1 (configuration not stated)	2	1	4	-11	nt	nt	nt	nt
O=C(COc1ccccc1O)N1CCN(C(=O)c2ccco2)CC1	-3	1	2	6	-3	nt	nt	nt
Oc1ccc2c(c1)OCC1(O)Cc3cc(O)c(O)cc3C21 (configuration not stated)	1	9	3	-3	nt	nt	nt	nt
O=S(=O)(c1cc2ccccc2s1)n1c(CN2CCOCC2)nc2ccccc21	-5	5	0	0	nt	nt	nt	nt
Cc1ccc(NC(=O)CCc2ccccc2)cc1C	-1	72*	-3	-2	nt	0	2	-1
CN1CCN(c2ccc(S(=O)(=O)N3CCOCC3)cc2NC(=O)CSCc2ccccc2)CC1	-6	-1	-2	-9	nt	nt	nt	nt
O=[N+]([O-])c1cc(Cc2ccccc2)cc(C=Nc2ccc(N3CCOCC3)cc2)c1O	nt	nt	nt	nt	-7	nt	nt	nt
SMILES	MBD2 inh	LEDGF integ inh	UHRF1 MBD2 ctr	TDP2 absorb	HCV core dimer	IN multimer act	TRFRET interf	LEDGF integ conf
C=CCn1c(C)cc(-c2csc(NC(=O)C3=COCCO3)n2)c1C	-2	51*	0	13	13	2	-7	3
O=c1cc(-c2ccc(O)cc2)oc2c(O)c(O)c(O)c(O)c12	9	41*	18	4	-36	19*	-94	92*
Cc1ccc(N=C2NC(=O)/C(=C/C=C/c3ccco3)S2)cc1	1	22*	5	5	59*	17*	-62	58*
Cc1ccc(C)c(NC(=O)CN2C(=O)CCSc3ccccc32)c1	1	-1	0	5	nt	nt	nt	nt
CCN1CCCCC(NC(=O)COCc2ccccc2)C1=O (configuration not stated)	-1	1	-3	5	nt	nt	nt	nt
Cc1ccc(-n2c(SCC(=O)NN=Cc3c[nH]c4ccccc34)nnc2-c2ccccc2)cc1	6	-4	2	-9	nt	nt	nt	nt
CCOC(=O)C1CCCN(Cc2ccccc2Cl)C1 (configuration not stated)	0	16*	-3	5	0	-2	12	2
NC(=O)COC(=O)c1cccc(S(=O)(=O)N2CCN(c3ccccc3)CC2)c1	4	0	1	9	0	nt	nt	nt
COc1ccc(C(C(=O)N(C)C2CCCC2)N(Cc2ccc(F)cc2)C(=O)c2cc(C)[nH]n2)cc1OC (configuration not stated)	-1	2	1	-10	nt	nt	nt	nt
CCOC(=O)c1cccc(NC(=O)CN(C)S(=O)(=O)c2ccco2)c1	-2	3	2	1	nt	nt	nt	nt
O=C(NC1CC1)c1sc2cc(F)ccc2c1Cl	-1	21*	-1	4	nt	0	-1	2
S=c1[nH]nc(-c2ccncc2)n1/N=C/C=C/c1ccco1	0	18*	14	7	0	5	-26	33*
O=C(O)c1nn(-c2cccc(Cl)c2)c(=O)cc1O	0	17*	1	11	5	0	-2	-2

Assay outcomes deposited in PubChem by The Scripps Research Institute Molecular Screening Center.
